Test results as given in ChEMBL document CHEMBL1828627, “High-throughput-screening-based identification and structure-activity relationship characterization defined (S)-2-(1-aminoisobutyl)-1-(3-chlorobenzyl)benzimidazole as a highly antimycotic agent nontoxic to cell lines” (J Med Chem, 2011).
Values after ≈ are worked out from the molar mass of the structure shown. Active and inactive are the calls of the source.

How the values were obtained:
Candida albicans [1] = assay: Antifungal activity against Candida albicans AM2001/2007 by broth dilution method; type: functional
In short: (§1)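 MICs by broth microdilution following CLSI M27-A3 for yeasts, with fluconazole as the reference antifungal. Panel covered type strains and clinical isolates of Candida spp. (21 strains). Reference control strains: C. albicans DSMZ 11949, C. glabrata ATCC 90030, C. parapsilosis 22019 and 90018, Issatchenkia orientalis ATCC 6258. MIC in μg/mL; averages given as geometric means.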

Nakaseomyces glabratus [2] = assay: Antifungal activity against Candida glabrata AN 8626 by broth dilution method; type: functional; in short: as §1
Nakaseomyces glabratus [3] = assay: Antifungal activity against Candida glabrata CG 7 by broth dilution method; type: functional; in short: as §1
Candida albicans [4] = assay: Antifungal activity against Candida albicans SC5314 infected in HeLa cells at 20 uM after 5 days by fluorescein diacetate assay; type: functional, organism-based
In short: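 Primary HTS: HeLa cells co-incubated with C. albicans plus a single compound at ~20 μM for 5 days. Viability checked microscopically at 18 h and quantified at day 5 by fluorescein diacetate fluorescence. Wells also scanned visually for yeast growth. Hit criterion: >40% signal relative to the uninfected untreated HeLa (~100%) and infected untreated HeLa (~0%) controls.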

Candida parapsilosis [5] = assay: Antifungal activity against Candida parapsilosis AN 5485 by broth dilution method; type: functional; conditions: Lodderomyces parapsilosis; in short: as §1
Candida albicans [6] = assay: Antifungal activity against Candida albicans VB 1723 by broth dilution method; type: functional; in short: as §1
Candida albicans [7] = assay: Antifungal activity against Candida albicans Jg 32570 by broth dilution method; type: functional; in short: as §1
Candida albicans [8] = assay: Antifungal activity against Candida albicans AN 562 by broth dilution method; type: functional; in short: as §1
Candida albicans [9] = assay: Antifungal activity against Candida albicans AN 1699 by broth dilution method; type: functional; in short: as §1
Candida albicans [10] = assay: Antifungal activity against Candida albicans MY 2902/2008 by broth dilution method; type: functional; in short: as §1
Candida parapsilosis [11] = assay: Antifungal activity against Candida parapsilosis 90018 by broth dilution method; type: functional; conditions: Lodderomyces parapsilosis; in short: as §1
Candida parapsilosis [12] = assay: Antifungal activity against Candida parapsilosis AV 7675 by broth dilution method; type: functional; conditions: Lodderomyces parapsilosis; in short: as §1
Candida albicans [13] = assay: Antifungal activity against Candida albicans AN 1994 by broth dilution method; type: functional; in short: as §1
Pichia kudriavzevii = assay: Antifungal activity against Issatchenkia orientalis ATCC 6258 by broth dilution method; type: functional; in short: as §1
Candida albicans [14] = assay: Antifungal activity against Candida albicans AN 3156 by broth dilution method; type: functional; in short: as §1
Candida albicans [15] = assay: Antifungal activity against Candida albicans DSMZ 11949 by broth dilution method; type: functional; in short: as §1
Candida albicans [16] = assay: Antifungal activity against Candida albicans CA20 by broth dilution method; type: functional; in short: as §1
Candida tropicalis = assay: Antifungal activity against Candida tropicalis AN 1946 by broth dilution method; type: functional; in short: as §1
Candida parapsilosis [17] = assay: Antifungal activity against Candida parapsilosis 22019 by broth dilution method; type: functional; conditions: Lodderomyces parapsilosis; in short: as §1
Nakaseomyces glabratus [18] = assay: Antifungal activity against Candida glabrata ATCC 90030 by broth dilution method; type: functional; in short: as §1
Candida albicans [19] = assay: Antifungal activity against Candida albicans CA21 by broth dilution method; type: functional; in short: as §1
Candida albicans [20] = assay: Antifungal activity against Candida albicans SCS 71865 L by broth dilution method; type: functional; in short: as §1
[21] = Cytotoxicity against human HeLa cells assessed as cell viability after 5 days by fluorescein diacetate assay; type: cell-based
[22] = Selectivity index of CC50 for human HeLa cells to IC50 for Candida albicans SC5314 infected in HeLa cells
In short: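 Selectivity index calculated as CC50/IC50. CC50 is the half-maximal cytotoxic concentration in HeLa cells; IC50 is the half-maximal antimycotic concentration in the C. albicans–infected HeLa assay. Both come from 5-day fluorescein diacetate viability readouts.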

Candida albicans [23] = assay: Antifungal activity against Candida albicans SC5314 infected in HeLa cells after 5 days by fluorescein diacetate assay; type: functional, organism-based; conditions: Candida albicans, SC5314, HeLa, 120 h; read-out: IC50
In short: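 HeLa cells co-incubated with C. albicans and compound for 5 days. Dose–response from resynthesized compounds. Host-cell viability checked microscopically at 18 h, then quantified at day 5 by fluorescein diacetate conversion to a fluorophore by live cells. Wells also inspected visually for yeast growth. Controls: untreated uninfected HeLa (~100%) and untreated infected HeLa (~0%). IC50 derived from infected cells; CC50 as half-maximal cytotoxic concentration.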

SMILES	MIC (Candida albicans [1])	MIC (Nakaseomyces glabratus [2])	MIC (Nakaseomyces glabratus [3])	MIC (Candida parapsilosis [5])	MIC (Candida albicans [6])	MIC (Candida albicans [7])	MIC (Candida albicans [8])	MIC (Candida albicans [9])	MIC (Candida albicans [10])	MIC (Candida parapsilosis [11])	MIC (Candida parapsilosis [12])	MIC (Candida albicans [13])	MIC (Pichia kudriavzevii)	MIC (Candida albicans [14])	MIC (Candida albicans [15])	MIC (Candida albicans [16])	MIC (Candida tropicalis)	MIC (Candida parapsilosis [17])	MIC (Nakaseomyces glabratus [18])	MIC (Candida albicans [19])	other results
Cc1cccc(Cn2c([C@H](C)N)nc3ccccc32)c1	64 µg/mL (≈ 241 µM)	64 µg/mL (≈ 241 µM)	64 µg/mL (≈ 241 µM)	128 µg/mL (≈ 482 µM)	128 µg/mL (≈ 482 µM)	128 µg/mL (≈ 482 µM)	128 µg/mL (≈ 482 µM)	128 µg/mL (≈ 482 µM)	32 µg/mL (≈ 121 µM)	128 µg/mL (≈ 482 µM)	128 µg/mL (≈ 482 µM)	128 µg/mL (≈ 482 µM)	128 µg/mL (≈ 482 µM)	128 µg/mL (≈ 482 µM)	8 µg/mL (≈ 30.1 µM)	1 µg/mL (≈ 3.77 µM)	128 µg/mL (≈ 482 µM)	128 µg/mL (≈ 482 µM)	64 µg/mL (≈ 241 µM)	64 µg/mL (≈ 241 µM)	inhibition (Candida albicans [4]): inactive; MIC (Candida albicans [20]): 128 µg/mL (≈ 482 µM)
CC(C)[C@H](N)c1nc2ccccc2n1Cc1cccc(F)c1	4 µg/mL (≈ 13.5 µM)	16 µg/mL (≈ 53.8 µM)	64 µg/mL (≈ 215 µM)	16 µg/mL (≈ 53.8 µM)	4 µg/mL (≈ 13.5 µM)	128 µg/mL (≈ 430 µM)	16 µg/mL (≈ 53.8 µM)	16 µg/mL (≈ 53.8 µM)	16 µg/mL (≈ 53.8 µM)	16 µg/mL (≈ 53.8 µM)	128 µg/mL (≈ 430 µM)	2 µg/mL (≈ 6.73 µM)	16 µg/mL (≈ 53.8 µM)	16 µg/mL (≈ 53.8 µM)	16 µg/mL (≈ 53.8 µM)	0.125 µg/mL (≈ 0.42 µM)	32 µg/mL (≈ 108 µM)	16 µg/mL (≈ 53.8 µM)	8 µg/mL (≈ 26.9 µM)	0.125 µg/mL (≈ 0.42 µM)	inhibition (Candida albicans [4]): inactive; CC50 at 120 h [21]: 20.6 µM; Ratio CC50/IC50 [22]: 9.4; MIC (Candida albicans [20]): 16 µg/mL (≈ 53.8 µM); IC50 (Candida albicans [23]): 2.2 µM
CC(C)[C@H](N)c1nc2ccccc2n1Cc1cccc(Cl)c1	0.25 µg/mL (≈ 0.797 µM)	0.125 µg/mL (≈ 0.398 µM)	2 µg/mL (≈ 6.37 µM)	1 µg/mL (≈ 3.19 µM)	0.25 µg/mL (≈ 0.797 µM)	16 µg/mL (≈ 51 µM)	16 µg/mL (≈ 51 µM)	32 µg/mL (≈ 102 µM)	16 µg/mL (≈ 51 µM)	0.5 µg/mL (≈ 1.59 µM)	8 µg/mL (≈ 25.5 µM)	16 µg/mL (≈ 51 µM)	0.5 µg/mL (≈ 1.59 µM)	16 µg/mL (≈ 51 µM)	2 µg/mL (≈ 6.37 µM)	0.125 µg/mL (≈ 0.398 µM)	4 µg/mL (≈ 12.7 µM)	2 µg/mL (≈ 6.37 µM)	0.125 µg/mL (≈ 0.398 µM)	0.125 µg/mL (≈ 0.398 µM)	CC50 at 120 h [21]: 97.5 µM; Ratio CC50/IC50 [22]: 130; MIC (Candida albicans [20]): 64 µg/mL (≈ 204 µM); IC50 (Candida albicans [23]): 0.75 µM
OC(Cn1cncn1)(Cn1cncn1)c1ccc(F)cc1F [FLUCONAZOLE]	0.5 µg/mL (≈ 1.63 µM)	4 µg/mL (≈ 13.1 µM)	4 µg/mL (≈ 13.1 µM)	0.25 µg/mL (≈ 0.816 µM)	0.5 µg/mL (≈ 1.63 µM)	128 µg/mL (≈ 418 µM)	1 µg/mL (≈ 3.27 µM)	8 µg/mL (≈ 26.1 µM)	0.5 µg/mL (≈ 1.63 µM)	0.25 µg/mL (≈ 0.816 µM)	2 µg/mL (≈ 6.53 µM)	128 µg/mL (≈ 418 µM)	0.25 µg/mL (≈ 0.816 µM)	8 µg/mL (≈ 26.1 µM)	2 µg/mL (≈ 6.53 µM)	0.125 µg/mL (≈ 0.408 µM)	128 µg/mL (≈ 418 µM)	1 µg/mL (≈ 3.27 µM)	0.125 µg/mL (≈ 0.408 µM)	0.125 µg/mL (≈ 0.408 µM)	MIC (Candida albicans [20]): 0.125 µg/mL (≈ 0.408 µM)
C[C@H](N)c1nc2ccccc2n1Cc1cccc(Cl)c1	8 µg/mL (≈ 28 µM)	4 µg/mL (≈ 14 µM)	8 µg/mL (≈ 28 µM)	8 µg/mL (≈ 28 µM)	1 µg/mL (≈ 3.5 µM)	128 µg/mL (≈ 448 µM)	16 µg/mL (≈ 56 µM)	16 µg/mL (≈ 56 µM)	0.5 µg/mL (≈ 1.75 µM)	4 µg/mL (≈ 14 µM)	128 µg/mL (≈ 448 µM)	16 µg/mL (≈ 56 µM)	4 µg/mL (≈ 14 µM)	16 µg/mL (≈ 56 µM)	4 µg/mL (≈ 14 µM)	0.125 µg/mL (≈ 0.437 µM)	8 µg/mL (≈ 28 µM)	4 µg/mL (≈ 14 µM)	8 µg/mL (≈ 28 µM)	0.125 µg/mL (≈ 0.437 µM)	inhibition (Candida albicans [4]): inactive; CC50 at 120 h [21]: 19.3 µM; Ratio CC50/IC50 [22]: 2.5; MIC (Candida albicans [20]): 8 µg/mL (≈ 28 µM); IC50 (Candida albicans [23]): 7.8 µM
Cc1cccc(Cn2c([C@@H](N)C(C)C)nc3ccccc32)c1	16 µg/mL (≈ 54.5 µM)	0.125 µg/mL (≈ 0.426 µM)	32 µg/mL (≈ 109 µM)	2 µg/mL (≈ 6.82 µM)	32 µg/mL (≈ 109 µM)	128 µg/mL (≈ 436 µM)	32 µg/mL (≈ 109 µM)	64 µg/mL (≈ 218 µM)	32 µg/mL (≈ 109 µM)	1 µg/mL (≈ 3.41 µM)	128 µg/mL (≈ 436 µM)	32 µg/mL (≈ 109 µM)	1 µg/mL (≈ 3.41 µM)	32 µg/mL (≈ 109 µM)	16 µg/mL (≈ 54.5 µM)	0.125 µg/mL (≈ 0.426 µM)	8 µg/mL (≈ 27.3 µM)	1 µg/mL (≈ 3.41 µM)	0.25 µg/mL (≈ 0.852 µM)	0.5 µg/mL (≈ 1.7 µM)	inhibition (Candida albicans [4]): inactive; CC50 at 120 h [21]: 10.6 µM; Ratio CC50/IC50 [22]: 3.2; MIC (Candida albicans [20]): 32 µg/mL (≈ 109 µM); IC50 (Candida albicans [23]): 3.3 µM
CCC[C@H](N)c1nc2ccccc2n1Cc1cccc(C)c1																					inhibition (Candida albicans [4]): inactive; CC50 at 120 h [21]: 30 µM; Ratio CC50/IC50 [22]: 15; IC50 (Candida albicans [23]): 2 µM
